In ChEMBL document CHEMBL1142953, “Calcitonin gene-related peptide analogues with aza and indolizidinone amino acid residues reveal conformational requirements for antagonist activity at the human calcitonin gene-related peptide 1 receptor” (J Med Chem, 2007):
Calls of active or inactive are those of the source. The calls are words filed in the database; no cut-off is given here. Where a SMILES comes first, the peptide text is derived from it.

Assays:
Type in all cases: functional, cell-based
[1] = biological target: Calcitonin gene-related peptide type 1 receptor (Homo sapiens, UniProt O60894+Q16602); assay: (§1) Antagonist activity against human CGRP1 expressed in HEK293 cells assessed as inhibition of human alpha-CGRP-promoted cAMP production
Calcitonin gene-related peptide type 1 receptor, sequence (Q16602 whole entry, one chain of several): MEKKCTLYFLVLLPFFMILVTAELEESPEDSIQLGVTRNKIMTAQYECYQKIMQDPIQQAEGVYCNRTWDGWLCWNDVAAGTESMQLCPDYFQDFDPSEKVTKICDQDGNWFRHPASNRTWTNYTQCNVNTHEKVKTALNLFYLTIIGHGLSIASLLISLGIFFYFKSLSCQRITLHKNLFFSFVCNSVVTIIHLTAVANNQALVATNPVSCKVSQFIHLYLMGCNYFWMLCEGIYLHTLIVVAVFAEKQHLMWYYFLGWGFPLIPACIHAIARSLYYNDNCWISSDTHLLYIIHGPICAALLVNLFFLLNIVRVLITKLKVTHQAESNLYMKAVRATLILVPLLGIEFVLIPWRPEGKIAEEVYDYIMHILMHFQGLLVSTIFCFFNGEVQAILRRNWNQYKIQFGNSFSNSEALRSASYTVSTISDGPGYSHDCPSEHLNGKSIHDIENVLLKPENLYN
Summary of the method: (§2)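 HEK293 cells stably expressing CRLR, seeded at 5000 cells/well. Cells preincubated with peptide analogues for 15 min at 37 °C, then stimulated with 0.5 nM α-CGRP for 15 min at 37 °C. cAMP measured with a fluorescence-based kit. Peptides tested up to 100 µM. At least three independent experiments in triplicate, analysed by nonlinear curve fitting; mean ± SEM.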

[2] = biological target: Calcitonin gene-related peptide type 1 receptor (Homo sapiens) (UniProt Q16602); assay: as §1; set-up: concentration or dose not given beside the values; settings: concentration not given here; summary of the method: as §2
Calcitonin gene-related peptide type 1 receptor (Homo sapiens), sequence (Q16602 whole entry): as the sequence (Q16602 whole entry, one chain of several) above

[3] = biological target: Calcitonin gene-related peptide type 1 receptor (Homo sapiens) (UniProt Q16602); assay: Partial agonist activity at human CGRP1 expressed in HEK293 cells assessed by measuring cAMP production upto 1 uM
Summary of the method: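 HEK293 cells stably expressing CRLR were exposed to CGRP27-37 analogues up to 1 µM without α-CGRP. cAMP production was measured with a fluorescence-based kit as the read-out.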

Compound: CC(C)[C@H](NC(=O)N(CC(=O)O)NC(=O)[C@@H](NC(=O)[C@@H]1CCCN1C(=O)[C@@H](NC(=O)[C@@H](N)Cc1ccccc1)C(C)C)[C@@H](C)O)C(=O)NCC(=O)N1CCC[C@H]1C(=O)N[C@@H](Cc1ccccc1)C(=O)N[C@@H](C)C(=O)N[C@@H](Cc1ccccc1)C(N)=O (HELM PEPTIDE1{F.V.P.T.[O=C(O)CN(N[*:1])C(=O)[*:2]].V.G.P.F.A.F.[am]}$$$$V2.0)
- IC50 [1]: 380 nM
- inhibition [2]: 59%
- Activity [3]: inactive
